The text below walks through data of article PMC3806331 (Journal of natural products, 2013).

Read-outs that look alike come from different tables or passages of the source.

For data set [1], the system named is HT-29 human colon cancer cell line. Nature of the data set: SRB cytotoxicity assay, HT-29. Type of data set: cell-based. As to conditions: HT-29, 72 h, read-out: IC50 HT-29 72 h.
Data set [2] has as its system quinone reductase in Hepa 1c1c7 murine hepatoma cell line. Nature of the data set: Quinone reductase induction assay. Type of data set: cell-based. As to conditions: Mus musculus, Hepa-1c1c7, read-out: CD (concentration required to double quinone reductase activity), Hepa 1c1c7 cells; average ± SD, three independent experiments.
Data set [3] relates to Raji human Burkitt's lymphoma cells. The data set can be described thus: MTS growth inhibition assay, Raji cells. Type of data set: cell-based. A general note: Tetrazolium assays rely on reduction of a dye to a coloured formazan, in cell work by metabolically active cells.
In data set [4] the test system is 697 human acute lymphoblastic leukemia cells. Nature of the data set: MTS growth inhibition assay, 697 cells. The class given is cell-based. As to conditions: read-out: IC50 values in 697 cells (range).
Data set [5] relates to immunodeficient female NCr nu/nu mice. Nature of the data set: Toxicity to mice in the hollow fiber assay. The class given is in vivo. Summed up:
(§1)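 HT-29 cells (1 × 10^6 per mL), alongside other human cancer lines, grown in hollow fibers implanted ip and sc in immunodeficient female NCr nu/nu mice. Test compound given by ip injection once daily: first run at 5, 10, 15, 30 mg/kg in 30% cyclodextrin; repeat run at 0.5, 1, 2 mg/kg. Positive controls: bortezomib 1 mg/kg ip (first run); paclitaxel 5 mg/kg ip (repeat run).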

Data set [6] has as its system HT-29 human colon cancer cells. The data set can be described thus: In vivo hollow fiber assay, HT-29. As to conditions: HT-29 in hollow fibers in mice, any dose, ip once daily. Summed up: as §1

As to `COc1ccc2c(c1C1=COC(C)(C)C1=O)O[C@H](c1ccccc1)CC2=O` [Compound 3, (2S)-2,3-dihydrotephroglabrin], the IC50 (as a rule, the midpoint of a concentration-inhibition curve) in data set [1] is > 10 µM; in data set [3] (48 h, read-out: IC50 Raji 48 h), > 10 µM; in data set [3] (72 h, read-out: IC50 Raji 72 h), > 10 µM. The EC (2-fold induction) in data set [2] was < 10 µM.
Regarding `COc1cc2c(cc1OC)[C@]1(O)C(=O)c3ccc4c(c3O[C@@H]1CO2)C=CC(C)(C)O4` [Compound 9, tephrosin], the IC50 in data set [4] fell in the range of 5.4 to 9 µM.
Regarding `COc1cc2c(c(O)c1C(=O)/C=C/c1ccccc1)[C@H]1[C@@H](O2)OC(C)(C)[C@@H]1OC(C)=O` [Compound 10, (+)-tephropurpurin], the IC50 in data set [1] is > 10 µM; in data set [3] (48 h, read-out: IC50 Raji 48 h), > 10 µM; in data set [3] (72 h, read-out: IC50 Raji 72 h), > 10 µM.
For `CC1(C)O[C@@H]2Oc3ccc(C(=O)/C=C/c4ccccc4)c(O)c3[C@@H]2[C@H]1O` [Compound 11, (+)-tephrosone], the half-inhibitory concentration (IC50) is > 10 µM in data set [1]; > 10 µM in data set [3] (48 h, read-out: IC50 Raji 48 h); > 10 µM in data set [3] (72 h, read-out: IC50 Raji 72 h).
With `COc1ccc2c(c1/C=C/C(C)(C)OC)O[C@H](c1ccccc1)CC2=O` [Compound 6, (2S)-7-methoxy-8-(3-methoxy-3-methyl-but-1-enyl)flavanone], the IC50 is > 10 µM in data set [1]; > 10 µM in data set [3] (48 h, read-out: IC50 Raji 48 h); > 10 µM in data set [3] (72 h, read-out: IC50 Raji 72 h). The EC (2-fold induction) in data set [2] is < 10 µM.
For the compound `C=C(C)[C@H]1Cc2c(ccc3c2O[C@@H]2COc4cc(OC)c(OC)cc4[C@]2(O)C3=O)O1` [Compound 7, cis-(6aβ,12aβ)-hydroxyrotenone], in data set [5] (ip 0.5, 1 and 2 mg/kg once daily), the toxicity to mice result is “no noticeable toxicity”. Besides, the lethality to mice result in data set [5] (ip 5, 10, 15 and 30 mg/kg once daily) is recorded as “lethal”. The “net reduction of relative percent cell growth” value in data set [6] is on record as “No effect”.
In the case of `COc1ccc2c(c1/C=C/C(C)(C)O)O[C@H](c1ccccc1)CC2=O` [Compound 4, (2S)-2,3-dihydrotephroapollin C], the IC50 was > 10 µM in data set [1]; > 10 µM in data set [3] (48 h, read-out: IC50 Raji 48 h); > 10 µM in data set [3] (72 h, read-out: IC50 Raji 72 h).
